Data reported in publication PMC9099131 (Clinical and Translational Science, 2022).
≈ marks a conversion by molar mass, not a printed value.

Tests used:
[1] = Single-dose plasma pharmacokinetics of trazpiroben alone and with esomeprazole; format: in vivo, human (healthy adults); settings: for AUC∞, Geometric LSM / Cmax, Geometric LSM: ANOVA
Outline: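 Healthy adults dosed orally with 25 mg on day 1; after a 4-day washout, the proton pump inhibitor was given at 40 mg once daily on days 8–12, with 25 mg co-dosed 1 h after it on day 11 following a ≥10 h fast. Plasma was sampled predose to 48 h and assayed by validated LC-MS/MS (0.05–50.00 ng/ml), with BLQ values set to zero. Noncompartmental parameters were derived, and ln AUC∞/Cmax were analysed by ANOVA (treatment fixed, participant random).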

[2] = ref data on file, cited from earlier work
[3] = trazpiroben 25 mg alone, N = 12
[4] = trazpiroben 25 mg and esomeprazole 40 mg, N = 12
[5] = plasma, single oral dose trazpiroben 25 mg alone, N = 12
[6] = single dose alone or in the presence of esomeprazole
[7] = single oral dose trazpiroben 25 mg alone, N = 12
[8] = single oral dose trazpiroben 25 mg with esomeprazole 40 mg once daily, N = 12
[9] = trazpiroben 25 mg with esomeprazole 40 mg vs alone
[10] = single oral dose of trazpiroben 25 mg alone on day 1

For `O=C(O)c1cccc(CN2CN(C3CCCCC3)C3(CCN(CCCC(=O)c4ccccc4)CC3)C2=O)c1` [Trazpiroben], the “AUC∞, Geometric LSM” value [1, 3] was 44.03 ng·h/mL, the “Cmax, Geometric LSM” value [1, 3] was 19.76 ng/mL and the “AUC∞, Geometric LSM” value [1, 4] was 38.85 ng·h/mL. For the same molecule, the “Cmax, Geometric LSM” value [1, 4] was 17.24 ng/mL, the “AUC∞, Geo. mean (CV%)” value [1, 5] was 44.03 (27.50) ng h/ml and the “Cmax, Geo. mean (CV%)” value [1, 5] was 19.76 (36.50) ng/ml. The “Tmax, Median (min, max)” value [1, 5] was 1.00 (0.50, 1.53) h, the “t1/2, Mean (±SD)” value [1, 5] was 6.21 ± 3.96 h and the “approximate half-life of biphasic decline” value [1, 6] was 6 to 7 h. For the same molecule, the “time postdose at which mean plasma concentration peaked” value [1, 6] was “around 1 h”, the “CL/F, Geo. mean (CV%)” value [1, 7] was 567.90 (27.50) L/h and the “Vz/F, Geo. mean (CV%)” value [1, 7] was 4137.00 (77.80) L. The “CL/F, Geo. mean (CV%)” value [1, 8] was 643.50 (31.10) L/h, the “Vz/F, Geo. mean (CV%)” value [1, 8] was 4716.00 (102.00) L and the “GMR for plasma AUC∞ lower following co-administration versus trazpiroben alone” value [1, 9] was 11.8%. For the same molecule, the “GMR for plasma Cmax lower following co-administration versus trazpiroben alone” value [1, 9] was 12.8%, the mean solubility ([2]; pH 1.15) was 1210 µg/mL and the solubility ([2]; pH 6.97) was 50 µg/mL (≈ 96.6 µM). For the same molecule, the “vital sign and ECG parameters” value (following both treatments) was “no clinically meaningful changes”, the tolerability (healthy adults, administration alone and alongside esomeprazole) was “well‐tolerated” and the “CNS or cardiovascular safety concerns” value (single agent or co-administered with esomeprazole) was “no CNS or cardiovascular safety concerns were observed”. The “Number of participants with treatment‐emergent AEs” value [10] was 2 (17) n (%), the “Participants reporting AEs: Folliculitis” value [10] was 0 (0) n (%) and the “Participants reporting AEs: General disorders and administration site conditions” value [10] was 0 (0) n (%). The “Participants reporting AEs: Headache” value [10] was 1 (8) n (%), the “Participants reporting AEs: Infections and infestations” value [10] was 0 (0) n (%) and the “Participants reporting AEs: Influenza‐like illness” value [10] was 0 (0) n (%). For the same molecule, the “Participants reporting AEs: Menstruation delayed” value [10] was 0 (0) n (%), the “Participants reporting AEs: Nervous system disorders” value [10] was 1 (8) n (%) and the “Participants reporting AEs: Oropharyngeal pain” value [10] was 0 (0) n (%). For the same molecule, the “Participants reporting AEs: Reproductive system and breast disorders” value [10] was 0 (0) n (%), the “Participants reporting AEs: Respiratory, thoracic, and mediastinal disorders” value [10] was 1 (8) n (%) and the “Participants reporting AEs: Throat irritation” value [10] was 1 (8) n (%). For the same molecule, the “Participants reporting AEs: Vessel puncture site pain” value [10] was 0 (0) n (%), the “Participants reporting AEs: Vessel puncture site reaction” value [10] was 0 (0) n (%) and the “deaths, serious AEs, discontinuations due to AEs” value (whole study, 12 participants) was “No deaths, serious AEs, or discontinuations due to AEs were reported”.
